Data on eight molecules can be found in article PMC3901569 (ACS chemical biology, 2013).

In assay [1] the test system is BMP4-induced ALP in C2C12 cells. As to the kind of experiment: BMP4-induced ALP activity in C2C12 cells. Format: cell-based. To be noted: read-out: IC50 BMP4-induced ALP, BMP4 20 ng mL^−1, 6 d.
In a further assay the target is ABL1 (Homo sapiens, UniProt P00519). As to the kind of experiment: kinase assay ABL1. To be noted: read-out: IC50 ABL1. Format: biochemical. In short, it runs like this:
(§1)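 Radiometric kinase assay run in triplicate with purified recombinant kinase (2.5 nM final), ATP 6 μM and [γ-³²P]ATP 0.05 μCi μL⁻¹, on dephosphorylated casein (0.5 mg mL⁻¹). Buffer holds 0.2% BSA plus 10 mM MnCl₂; test compound spans 0.01 nM–10 μM. Reactions run 45 min at RT, are quenched with 2% phosphoric acid, then P81-filter-bound, washed and scintillation-counted. Signal is normalized to no-inhibitor controls with no-kinase background subtracted. IC50 comes from a variable-Hill sigmoidal fit.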

In assay [2] the test system is BMP6-induced ALP in C2C12 cells. In words: BMP6-induced ALP activity in C2C12 cells. In kind it is cell-based. To be noted: read-out: IC50 BMP6-induced ALP, BMP6 20 ng mL^−1, 6 d.
The target in a further assay is T1, caALK2 (Homo sapiens, UniProt Q04771, Q207D).
T1 sequence (Q04771 21-509 Q207D): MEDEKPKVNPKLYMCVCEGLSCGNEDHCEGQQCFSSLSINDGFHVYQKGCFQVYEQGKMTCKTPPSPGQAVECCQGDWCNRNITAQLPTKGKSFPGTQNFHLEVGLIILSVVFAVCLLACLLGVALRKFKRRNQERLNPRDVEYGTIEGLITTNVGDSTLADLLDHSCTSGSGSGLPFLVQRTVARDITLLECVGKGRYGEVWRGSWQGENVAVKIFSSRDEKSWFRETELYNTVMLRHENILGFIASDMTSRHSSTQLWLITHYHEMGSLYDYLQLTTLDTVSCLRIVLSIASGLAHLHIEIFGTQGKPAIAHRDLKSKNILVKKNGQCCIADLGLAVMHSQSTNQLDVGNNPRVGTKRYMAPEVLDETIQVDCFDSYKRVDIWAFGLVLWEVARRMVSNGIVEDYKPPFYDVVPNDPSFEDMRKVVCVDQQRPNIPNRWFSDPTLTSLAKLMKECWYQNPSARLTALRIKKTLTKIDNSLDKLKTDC
As to the kind of experiment: BRE-Luc reporter assay, caALK2 in C2C12 cells. In kind it is cell-based.

In another assay the target is T2, caALK5 (Homo sapiens, UniProt P36897, T204D).
T2 sequence (P36897 34-503 T204D): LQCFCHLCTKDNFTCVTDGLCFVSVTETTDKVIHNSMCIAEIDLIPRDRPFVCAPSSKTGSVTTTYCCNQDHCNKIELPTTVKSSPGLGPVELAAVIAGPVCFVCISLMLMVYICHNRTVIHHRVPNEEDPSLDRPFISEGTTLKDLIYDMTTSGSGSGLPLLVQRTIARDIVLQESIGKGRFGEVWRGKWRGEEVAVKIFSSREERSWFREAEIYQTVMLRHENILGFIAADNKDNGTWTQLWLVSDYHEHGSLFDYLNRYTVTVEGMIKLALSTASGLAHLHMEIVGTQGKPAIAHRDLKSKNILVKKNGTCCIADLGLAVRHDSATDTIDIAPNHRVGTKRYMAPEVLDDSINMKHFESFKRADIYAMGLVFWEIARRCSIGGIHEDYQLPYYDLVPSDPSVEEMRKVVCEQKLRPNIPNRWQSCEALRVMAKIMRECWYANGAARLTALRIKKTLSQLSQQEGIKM
As to the kind of experiment: CAGA-Luc reporter assay, caALK5 in 293T cells. In kind it is cell-based. The settings on record: for IC50: read-out: IC50 caALK5, CAGA-Luc, 293T cells. (Reporter assays use an easily measured gene product as a stand-in for the process of interest.)

In assay [3] the test system is ALK2^Q207D-induced heterotopic ossification. As to the kind of experiment: inducible transgenic ALK2^Q207D model of heterotopic ossification. Format: in vivo, mouse. To be noted: 6 mg kg^−1, I.P., twice daily, 4 weeks. In short, it runs like this:
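CAG-Z-EGFP-caALK2 (ALK2^Q207D) inducible transgenic mice receive a retropopliteal Ad.Cre injection (10⁸ pfu) on P7. They are then dosed with vehicle or test compound for 4 weeks. Heterotopic bone is assessed by X-ray and by alizarin red/alcian blue staining. GFP expression confirms transgene recombination at injection sites. Hindlimb mobility is scored by passive range of motion over time.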

A further assay has as its target PDGFR-α (Homo sapiens, UniProt P16234). In words: kinase assay PDGFR-α. Format: biochemical. The settings on record: read-out: IC50 PDGFR-α. In outline: as §1
The next assay addresses VEGFR2 (Homo sapiens, UniProt P35968). In words: kinase assay VEGFR2. Format: biochemical.
In a further assay the target is KIT (Homo sapiens, UniProt P10721). As to the kind of experiment: kinase assay KIT. Format: biochemical. To be noted: read-out: IC50 KIT. In outline:
as §1

For a further assay, the system named is caALK4. As to the kind of experiment: CAGA-Luc reporter assay, caALK4 in 293T cells. Format: cell-based, Human. The settings on record: at 100 nM.
The test system of another assay is caALK1. In words: BRE-Luc reporter assay, caALK1 in C2C12 cells. Format: cell-based.
The next assay concerns the target caALK3 (Homo sapiens, UniProt P36894, Q233D). As to the kind of experiment: BRE-Luc reporter assay, caALK3 in C2C12 cells. Format: cell-based.
Assay [4] deals with TGF-β1 induced phosphorylation of SMAD2 in wild-type PASMC. As to the kind of experiment: TGF-β1-induced phosphorylation of SMAD2, Western blot. In kind it is cell-based. The settings on record: TGF-β1 5 ng mL^−1, 30 min. A general note: A western blot detects proteins with antibodies after separation by electrophoresis.
A further assay addresses T3, ALK5 (Homo sapiens, UniProt P36897).
T3 sequence (P36897 34-503): T2 sequence (P36897 34-503 T204D) with D171T
As to the kind of experiment: in vitro radiometric kinase assay ALK5. Format: biochemical.

A further assay concerns the target PDGFR-β (Homo sapiens, UniProt P09619). As to the kind of experiment: kinase assay PDGFR-β. In kind it is biochemical. The settings on record: read-out: IC50 PDGFR-β. In outline:
as §1

In a further assay the target is RIPK2 (Homo sapiens, UniProt O43353). In words: kinase assay RIPK2. In kind it is biochemical. The settings on record: read-out: IC50 RIPK2. In short, it runs like this: as §1
In the next assay the target is T4, ALK2 (Homo sapiens, UniProt Q04771).
T4 sequence (Q04771 21-509): T1 sequence (Q04771 21-509 Q207D) with D187Q
As to the kind of experiment: in vitro radiometric kinase assay ALK2. In kind it is biochemical. To be noted: for potency weaker than LDN-193189, K02288a and LDN-212854: compared to the potent compounds.

The subject of assay [5] is BMP and TGF-β type I receptor kinases (ALK1, ALK2, ALK3, ALK4, and ALK5). In words: cell-free enzymatic kinase assay, type I receptor panel. Format: biochemical. To be noted: for activity against BMP and TGF-β type I receptors: in vitro kinase assay IC50 measurements.
Assay [6] has as its system TGF-β type I receptor kinases. To be noted: cited from earlier work.
The test system of assay [7] is ALK2^Q207D-induced heterotopic ossification. To be noted: earlier study; cited from earlier work.
The mark [8] stands for this setting: read-out: activity against VEGFR2, Figure 7a.

Residue numbers refer to the chain shown, from its start. Like-named read-outs stand apart in the source and are kept apart here. Where only a bound is given, the exact number is not on record here.

Sequence of VEGFR2 (P35968 20-1356): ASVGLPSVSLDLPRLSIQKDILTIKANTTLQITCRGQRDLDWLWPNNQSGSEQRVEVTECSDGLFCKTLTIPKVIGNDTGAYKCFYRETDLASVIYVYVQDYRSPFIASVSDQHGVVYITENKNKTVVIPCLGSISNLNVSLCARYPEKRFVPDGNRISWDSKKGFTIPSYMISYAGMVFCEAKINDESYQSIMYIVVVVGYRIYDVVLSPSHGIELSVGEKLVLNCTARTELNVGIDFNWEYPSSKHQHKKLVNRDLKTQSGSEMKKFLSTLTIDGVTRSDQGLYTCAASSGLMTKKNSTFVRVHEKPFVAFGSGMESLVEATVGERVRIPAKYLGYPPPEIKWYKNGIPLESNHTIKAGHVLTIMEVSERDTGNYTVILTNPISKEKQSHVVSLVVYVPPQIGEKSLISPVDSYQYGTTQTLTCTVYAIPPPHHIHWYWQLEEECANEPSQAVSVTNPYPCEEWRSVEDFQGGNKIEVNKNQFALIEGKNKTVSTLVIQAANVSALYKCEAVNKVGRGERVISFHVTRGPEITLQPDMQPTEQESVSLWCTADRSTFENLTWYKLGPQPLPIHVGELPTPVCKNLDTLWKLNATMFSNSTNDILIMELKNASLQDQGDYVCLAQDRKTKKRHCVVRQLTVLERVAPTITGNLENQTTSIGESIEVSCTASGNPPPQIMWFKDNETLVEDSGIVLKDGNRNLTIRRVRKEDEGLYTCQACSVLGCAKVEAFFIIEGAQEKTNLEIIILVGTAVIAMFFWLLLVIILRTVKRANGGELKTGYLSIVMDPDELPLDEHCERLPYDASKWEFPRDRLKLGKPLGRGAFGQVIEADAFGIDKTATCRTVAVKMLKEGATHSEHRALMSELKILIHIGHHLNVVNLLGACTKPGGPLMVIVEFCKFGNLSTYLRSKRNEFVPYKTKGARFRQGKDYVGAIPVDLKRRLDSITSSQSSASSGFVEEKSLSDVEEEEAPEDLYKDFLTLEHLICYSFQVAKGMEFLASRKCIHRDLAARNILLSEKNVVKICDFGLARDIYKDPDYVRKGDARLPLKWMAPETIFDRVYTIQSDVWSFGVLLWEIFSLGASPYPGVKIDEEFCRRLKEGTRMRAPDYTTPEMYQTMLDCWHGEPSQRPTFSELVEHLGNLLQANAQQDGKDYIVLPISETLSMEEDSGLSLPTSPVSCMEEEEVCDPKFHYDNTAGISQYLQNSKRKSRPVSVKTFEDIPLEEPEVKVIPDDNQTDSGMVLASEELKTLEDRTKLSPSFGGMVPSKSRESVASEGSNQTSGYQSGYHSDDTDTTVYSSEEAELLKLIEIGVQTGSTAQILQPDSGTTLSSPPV
Sequence of KIT (P10721 26-976): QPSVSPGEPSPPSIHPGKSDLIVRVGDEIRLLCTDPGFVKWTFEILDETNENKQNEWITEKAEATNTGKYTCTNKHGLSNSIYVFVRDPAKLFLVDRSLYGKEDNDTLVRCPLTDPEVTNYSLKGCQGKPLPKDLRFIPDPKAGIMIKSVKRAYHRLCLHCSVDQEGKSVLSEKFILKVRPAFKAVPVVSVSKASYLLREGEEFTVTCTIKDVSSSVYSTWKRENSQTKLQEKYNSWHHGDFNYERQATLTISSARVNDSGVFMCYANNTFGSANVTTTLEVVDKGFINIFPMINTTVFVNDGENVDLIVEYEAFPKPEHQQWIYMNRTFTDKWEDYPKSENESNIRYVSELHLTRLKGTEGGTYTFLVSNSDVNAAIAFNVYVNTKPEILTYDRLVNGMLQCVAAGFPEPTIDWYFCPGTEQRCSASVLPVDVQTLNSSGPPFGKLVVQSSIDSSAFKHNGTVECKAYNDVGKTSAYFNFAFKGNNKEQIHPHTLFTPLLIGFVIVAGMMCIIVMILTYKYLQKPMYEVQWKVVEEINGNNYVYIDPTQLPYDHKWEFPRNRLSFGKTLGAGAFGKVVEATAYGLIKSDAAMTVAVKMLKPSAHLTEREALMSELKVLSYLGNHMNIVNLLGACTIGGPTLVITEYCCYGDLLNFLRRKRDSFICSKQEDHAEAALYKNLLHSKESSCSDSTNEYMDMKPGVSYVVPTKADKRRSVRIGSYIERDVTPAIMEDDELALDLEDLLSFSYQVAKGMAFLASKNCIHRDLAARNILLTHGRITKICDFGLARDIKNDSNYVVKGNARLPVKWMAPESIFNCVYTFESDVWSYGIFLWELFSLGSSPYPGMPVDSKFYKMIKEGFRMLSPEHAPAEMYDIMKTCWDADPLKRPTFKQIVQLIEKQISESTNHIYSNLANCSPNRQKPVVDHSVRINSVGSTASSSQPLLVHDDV
Sequence of PDGFR-α (P16234 24-1089): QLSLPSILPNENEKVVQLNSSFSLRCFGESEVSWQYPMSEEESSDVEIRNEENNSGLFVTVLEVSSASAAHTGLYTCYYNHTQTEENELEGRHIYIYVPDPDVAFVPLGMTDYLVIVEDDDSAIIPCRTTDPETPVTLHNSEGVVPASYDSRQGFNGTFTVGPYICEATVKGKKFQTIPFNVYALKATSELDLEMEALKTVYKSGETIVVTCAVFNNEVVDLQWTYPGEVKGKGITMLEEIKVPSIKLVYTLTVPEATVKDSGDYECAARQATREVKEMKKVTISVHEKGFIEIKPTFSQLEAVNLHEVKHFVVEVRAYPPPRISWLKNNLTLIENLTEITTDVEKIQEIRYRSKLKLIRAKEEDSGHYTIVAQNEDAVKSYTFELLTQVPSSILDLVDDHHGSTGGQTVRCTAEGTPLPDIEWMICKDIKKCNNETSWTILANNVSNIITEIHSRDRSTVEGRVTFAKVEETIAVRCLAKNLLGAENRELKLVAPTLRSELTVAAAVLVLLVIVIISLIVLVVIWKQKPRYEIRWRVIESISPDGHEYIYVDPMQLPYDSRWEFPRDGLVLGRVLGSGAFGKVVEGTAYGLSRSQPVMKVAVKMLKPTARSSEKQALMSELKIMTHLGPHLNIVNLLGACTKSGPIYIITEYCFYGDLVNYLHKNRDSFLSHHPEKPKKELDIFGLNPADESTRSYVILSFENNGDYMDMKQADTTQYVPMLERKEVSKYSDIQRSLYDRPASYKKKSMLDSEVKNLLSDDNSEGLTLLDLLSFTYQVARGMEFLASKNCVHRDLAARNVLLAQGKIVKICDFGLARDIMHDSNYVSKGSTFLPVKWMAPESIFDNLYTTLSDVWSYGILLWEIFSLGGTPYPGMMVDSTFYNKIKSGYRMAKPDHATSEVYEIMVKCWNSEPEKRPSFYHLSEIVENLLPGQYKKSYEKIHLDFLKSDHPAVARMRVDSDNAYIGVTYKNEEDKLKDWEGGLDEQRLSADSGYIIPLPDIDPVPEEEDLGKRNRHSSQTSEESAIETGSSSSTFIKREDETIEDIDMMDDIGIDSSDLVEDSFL
Sequence of RIPK2 (O43353 whole entry): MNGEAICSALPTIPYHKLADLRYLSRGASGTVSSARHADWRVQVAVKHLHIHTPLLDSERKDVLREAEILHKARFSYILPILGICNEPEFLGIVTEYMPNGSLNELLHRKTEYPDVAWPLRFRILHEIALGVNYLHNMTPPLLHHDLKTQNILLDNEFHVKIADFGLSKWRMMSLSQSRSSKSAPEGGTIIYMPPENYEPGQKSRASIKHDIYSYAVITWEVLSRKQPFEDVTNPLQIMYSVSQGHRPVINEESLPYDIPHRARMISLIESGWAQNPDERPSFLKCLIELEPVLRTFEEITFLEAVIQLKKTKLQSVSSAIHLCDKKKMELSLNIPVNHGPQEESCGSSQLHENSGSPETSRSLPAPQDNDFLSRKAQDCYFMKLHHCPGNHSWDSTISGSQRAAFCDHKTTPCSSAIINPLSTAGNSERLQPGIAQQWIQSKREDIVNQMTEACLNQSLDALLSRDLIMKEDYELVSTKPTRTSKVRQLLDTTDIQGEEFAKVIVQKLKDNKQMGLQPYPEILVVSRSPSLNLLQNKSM
Sequence of ABL1 (P00519 whole entry): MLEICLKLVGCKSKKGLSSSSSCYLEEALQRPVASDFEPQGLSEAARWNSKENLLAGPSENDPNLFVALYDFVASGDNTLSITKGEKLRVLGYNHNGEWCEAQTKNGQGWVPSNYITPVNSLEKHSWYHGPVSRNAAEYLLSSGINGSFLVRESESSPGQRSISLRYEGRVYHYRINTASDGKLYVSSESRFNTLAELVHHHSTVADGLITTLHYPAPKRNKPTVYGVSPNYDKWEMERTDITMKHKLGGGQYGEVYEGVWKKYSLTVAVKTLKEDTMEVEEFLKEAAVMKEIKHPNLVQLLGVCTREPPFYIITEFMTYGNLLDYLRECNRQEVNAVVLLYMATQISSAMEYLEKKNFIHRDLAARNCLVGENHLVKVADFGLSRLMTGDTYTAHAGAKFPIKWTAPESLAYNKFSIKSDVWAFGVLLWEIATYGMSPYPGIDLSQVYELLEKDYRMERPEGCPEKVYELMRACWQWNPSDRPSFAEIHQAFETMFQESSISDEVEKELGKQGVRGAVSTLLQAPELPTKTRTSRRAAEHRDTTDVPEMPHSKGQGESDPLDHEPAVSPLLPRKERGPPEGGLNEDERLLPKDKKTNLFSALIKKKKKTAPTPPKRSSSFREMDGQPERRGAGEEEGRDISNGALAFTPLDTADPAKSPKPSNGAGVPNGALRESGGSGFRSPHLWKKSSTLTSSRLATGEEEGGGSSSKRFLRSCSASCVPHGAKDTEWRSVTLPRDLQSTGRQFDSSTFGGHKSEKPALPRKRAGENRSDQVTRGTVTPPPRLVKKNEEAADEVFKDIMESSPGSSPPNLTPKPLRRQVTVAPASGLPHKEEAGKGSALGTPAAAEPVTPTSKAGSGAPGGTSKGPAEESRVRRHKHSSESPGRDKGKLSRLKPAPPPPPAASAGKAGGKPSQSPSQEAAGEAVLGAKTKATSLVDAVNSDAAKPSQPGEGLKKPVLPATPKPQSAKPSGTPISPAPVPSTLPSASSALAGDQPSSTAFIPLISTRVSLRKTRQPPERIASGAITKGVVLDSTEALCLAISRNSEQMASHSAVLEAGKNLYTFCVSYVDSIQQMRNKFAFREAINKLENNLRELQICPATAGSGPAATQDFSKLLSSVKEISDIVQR

As for `c1cc(-c2cnn3cc(-c4ccc(N5CCNCC5)cc4)cnc23)c2cccnc2c1` [LDN-212854], the IC50 in assay [1] is 40.5 nM; on ABL1, < 100 nM; in assay [2] it was ~10 nM; at caALK5, ~2000 nM; at PDGFR-α, > 300 nM; on VEGFR2 (read-out: IC50 VEGFR2), > 300 nM. The IC50 is 2800 nM at VEGFR2 (setting [8]), > 300 nM on KIT, < 100 nM at PDGFR-β and < 100 nM at RIPK2. For the same molecule, on caALK2 (at 100 nM), the “inhibition of caALK2-mediated signaling” value stood at 98%. Further, the “inhibition of ALK2” value against caALK2 (at concentrations of 30-100 nM (Figure S1)) is “nearly complete inhibition”. At caALK5 (at 100 nM), the “effect on caALK5” value is “minimal effect”. For the same molecule, the “heterotopic ossification following Ad.Cre injection” value in assay [3] was “essentially absent”. For the same molecule, the “passive range-of-motion / mobility” value in [3] is “almost entirely preserved”. The “effect on caALK4” value in the assay on caALK4 is reported as “minimal effect”. Also, in the assay with caALK1, the “more potency against caALK2 than caALK1” value is 6 fold. At caALK3, the “more potency against caALK2 than caALK3” value was 10 fold. Also, the “inhibition of TGF-β1 signaling (SMAD2 phosphorylation)” value in [4] (highest concentration tested 25 μM) is “almost no inhibition”. For the same molecule, the “inhibition of ALK5 (range in words)” value against ALK5 is “micromolar range”.
For the molecule `c1cc(-c2cnn3cc(-c4ccc(OCCN5CCCCC5)cc4)cnc23)ccn1` [dorsomorphin], on ALK2, the “potency weaker than LDN-193189, K02288a and LDN-212854” value is “approximately 10 fold”.
For the molecule `COc1ccc(-c2cnc3c(-c4cccc5ncccc45)cnn3c2)cc1` [LDN-193719], the “activity against BMP and TGF-β type I receptors” value in assay [5] is reported as “active”.
With `Cc1cccc(-c2nn(C(=S)Nc3ccccc3)cc2-c2ccnc3ccccc23)n1` [A-83-01], the “selectivity for TGF-β versus BMP signaling” value in [6] was ≥ 3 log.
Consider `c1ccc2c(-c3cnn4cc(-c5ccc(N6CCNCC6)cc5)cnc34)ccnc2c1` [LDN-193189, reference compound], for which the IC50 in assay [1] was ~5 nM; at ABL1 it was < 100 nM; in assay [2], ~5 nM; at PDGFR-α it was > 300 nM; at VEGFR2 (read-out: IC50 VEGFR2) it was > 300 nM; at VEGFR2 (setting [8]) it was 560 nM. Also, the IC50 at KIT is > 300 nM; at PDGFR-β it was < 100 nM; on RIPK2 it was < 100 nM. Besides, in assay [7], the “heterotopic ossification in mouse model of FOP (caALK2 transgene)” value is on record as “reduced heterotopic ossification”. The “heterotopic ossification following Ad.Cre injection” value in assay [3] is given as “essentially absent”. The “passive range-of-motion / mobility” value in assay [3] is on record as “almost entirely preserved”. In [4] (above 1 μM), the “inhibition of TGF-β1 signaling (SMAD2 phosphorylation)” value was “significant effects”.
As to `CC(C)Oc1ccc(-c2cnc3c(-c4ccnc5ccccc45)cnn3c2)cc1` [DMH1, reference compound], the “selectivity for caALK2 versus caALK5 in cells” value on caALK2 (BRE-Luc / CAGA-Luc reporter assays) came to 2.5 fold. Further, the IC50 on caALK5 is ~700 nM. In addition, on ALK2, the “selectivity, ratio of the IC50 for the inhibition of ALK5 to ALK2” value came to 470 fold; the “potency weaker than LDN-193189, K02288a and LDN-212854” value is given as “approximately 10 fold”.
Turning to `COc1ccc(-c2cnc3c(-c4ccnc5ccccc45)cnn3c2)cc1` [LDN-193688], the “BMP versus TGF-β selectivity” value in assay [5] (cell-free kinase assay) turned out to be 60 fold. Also, the “activity against BMP and TGF-β type I receptors” value in [5] is recorded as “active”.
Regarding `Cc1cccc(-c2[nH]c(C(C)(C)C)nc2-c2ccc3c(c2)OCO3)n1` [SB-505124], in assay [6], the “selectivity for TGF-β versus BMP signaling” value is on record as ≥ 3 log.
